Source: ChEMBL document CHEMBL5058577, “EUbOPEN Chemogenomics Library 2 (Multiplex)” (2022)

System: Fibroblast
Test: Multiplex assay against human fibroblast
Type: toxicity, cell-based
Method in brief: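 Per cents of healthy-nucleus cells form the tubulin, mitochondrial-mass and membrane-permeability phenotype values. Live cells were stained at seeding with Hoechst33342, BioTracker Green Microtubule Cytoskeleton Dye, MitoTracker Red and Annexin V Alexa Fluor 680. After compound addition they were imaged on a CQ1 microscope at 37°C and 5% CO2, and CellPathfinder machine-learning gating split them into Hoechst high-intensity objects or normal cells, normal cells into healthy, pyknosed or fragmented nuclei, and pyknosed cells into mitotic or apoptotic.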

[1] = 12 h, 1 µM, compound concentration 1 uM, replicate 1
[2] = 12 h, 1 µM, compound concentration 1 uM, replicate 2
[3] = 12 h, 10 µM, compound concentration 10 uM, replicate 1
[4] = 12 h, 10 µM, compound concentration 10 uM, replicate 2
[5] = 24 h, 1 µM, compound concentration 1 uM, replicate 1
[6] = 24 h, 1 µM, compound concentration 1 uM, replicate 2
[7] = 24 h, 10 µM, compound concentration 10 uM, replicate 1
[8] = 24 h, 10 µM, compound concentration 10 uM, replicate 2
[9] = 48 h, 1 µM, compound concentration 1 uM, replicate 1
[10] = 48 h, 1 µM, compound concentration 1 uM, replicate 2
[11] = 48 h, 10 µM, compound concentration 10 uM, replicate 1
[12] = 48 h, 10 µM, compound concentration 10 uM, replicate 2

Question: Which “Population Apoptotic (%)” value [1] does the source give for Cc1nn(C)c2nc(NNC(=O)Nc3cc(Cl)nc(Cl)c3)cc(C(C)C)c12 here?
Answer: 62%

Question: What about the “Population Fragmented Nuclei (%)” value [1] of the same compound?
Answer: 15%

Question: What about the “Population Healthy Nuclei (%)” value [1] of the same compound?
Answer: 68%

Question: And the “Population Hoechst High Intensity Objects (%)” value [1]?
Answer: 3%

Question: And the “Population Membrane Permeable-Phenotype (%)” value [1]?
Answer: 0%

Question: And the “Population Mitochondria Different-Phenotype (%)” value [1]?
Answer: 4%

Question: What about the “Population Mitotic Cells (%)” value [1] of the same compound?
Answer: 37%

Question: What about the “Population Normal (%)” value [1] of the same compound?
Answer: 96%

Question: And the “Population Pyknosed Nuclei (%)” value [1]?
Answer: 15%

Question: And the “Population Tubulin-Different-Phenotype (%)” value [1]?
Answer: 27%

Question: And the “Total Cell Count” value [1]?
Answer: 178

Question: What about the “Population Apoptotic (%)” value [2] of the same compound?
Answer: 37%

Question: And the “Population Fragmented Nuclei (%)” value [2]?
Answer: 31%

Question: And the “Population Healthy Nuclei (%)” value [2]?
Answer: 53%

Question: And the “Population Hoechst High Intensity Objects (%)” value [2]?
Answer: 2%

Question: What about the “Population Mitochondria Different-Phenotype (%)” value [2] of the same compound?
Answer: 7%

Question: And the “Population Mitotic Cells (%)” value [2]?
Answer: 62%

Question: What about the “Population Normal (%)” value [2] of the same compound?
Answer: 97%

Question: And the “Population Tubulin-Different-Phenotype (%)” value [2]?
Answer: 46%

Question: And the “Total Cell Count” value [2]?
Answer: 179

Question: And the “Population Apoptotic (%)” value [3]?
Answer: 53%

Question: And the “Population Fragmented Nuclei (%)” value [3]?
Answer: 12%

Question: What about the “Population Healthy Nuclei (%)” value [3] of the same compound?
Answer: 63%

Question: What about the “Population Hoechst High Intensity Objects (%)” value [3] of the same compound?
Answer: 3%

Question: What about the “Population Membrane Permeable-Phenotype (%)” value [3] of the same compound?
Answer: 2%

Question: What about the “Population Mitochondria Different-Phenotype (%)” value [3] of the same compound?
Answer: 15%

Question: What about the “Population Mitotic Cells (%)” value [3] of the same compound?
Answer: 46%

Question: What about the “Population Normal (%)” value [3] of the same compound?
Answer: 96%

Question: What about the “Population Pyknosed Nuclei (%)” value [3] of the same compound?
Answer: 23%

Question: What about the “Population Tubulin-Different-Phenotype (%)” value [3] of the same compound?
Answer: 89%

Question: And the “Total Cell Count” value [3]?
Answer: 139

Question: What about the “Population Apoptotic (%)” value [4] of the same compound?
Answer: 21%

Question: And the “Population Fragmented Nuclei (%)” value [4]?
Answer: 33%

Question: What about the “Population Healthy Nuclei (%)” value [4] of the same compound?
Answer: 56%

Question: What about the “Population Hoechst High Intensity Objects (%)” value [4] of the same compound?
Answer: 7%

Question: And the “Population Membrane Permeable-Phenotype (%)” value [4]?
Answer: 5%

Question: What about the “Population Mitochondria Different-Phenotype (%)” value [4] of the same compound?
Answer: 6%

Question: And the “Population Mitotic Cells (%)” value [4]?
Answer: 78%

Question: What about the “Population Normal (%)” value [4] of the same compound?
Answer: 92%

Question: And the “Population Pyknosed Nuclei (%)” value [4]?
Answer: 10%

Question: What about the “Total Cell Count” value [4] of the same compound?
Answer: 140

Question: What about the “Population Apoptotic (%)” value [5] of the same compound?
Answer: 59%

Question: What about the “Population Fragmented Nuclei (%)” value [5] of the same compound?
Answer: 18%

Question: What about the “Population Healthy Nuclei (%)” value [5] of the same compound?
Answer: 68%

Question: And the “Population Hoechst High Intensity Objects (%)” value [5]?
Answer: 1%

Question: And the “Population Membrane Permeable-Phenotype (%)” value [5]?
Answer: 1%

Question: What about the “Population Mitochondria Different-Phenotype (%)” value [5] of the same compound?
Answer: 3%

Question: What about the “Population Mitotic Cells (%)” value [5] of the same compound?
Answer: 40%

Question: What about the “Population Normal (%)” value [5] of the same compound?
Answer: 98%

Question: And the “Population Pyknosed Nuclei (%)” value [5]?
Answer: 12%

Question: What about the “Population Tubulin-Different-Phenotype (%)” value [5] of the same compound?
Answer: 29%

Question: And the “Total Cell Count” value [5]?
Answer: 176

Question: And the “Population Apoptotic (%)” value [6]?
Answer: 62%

Question: And the “Population Fragmented Nuclei (%)” value [6]?
Answer: 21%

Question: And the “Population Hoechst High Intensity Objects (%)” value [6]?
Answer: 2%

Question: What about the “Population Membrane Permeable-Phenotype (%)” value [6] of the same compound?
Answer: 2%

Question: What about the “Population Mitochondria Different-Phenotype (%)” value [6] of the same compound?
Answer: 6%

Question: What about the “Population Mitotic Cells (%)” value [6] of the same compound?
Answer: 37%

Question: And the “Population Normal (%)” value [6]?
Answer: 97%

Question: And the “Population Pyknosed Nuclei (%)” value [6]?
Answer: 9%

Question: And the “Population Tubulin-Different-Phenotype (%)” value [6]?
Answer: 50%

Question: And the “Total Cell Count” value [6]?
Answer: 174

Question: And the “Population Apoptotic (%)” value [7]?
Answer: 52%

Question: What about the “Population Fragmented Nuclei (%)” value [7] of the same compound?
Answer: 12%

Question: And the “Population Healthy Nuclei (%)” value [7]?
Answer: 69%

Question: What about the “Population Hoechst High Intensity Objects (%)” value [7] of the same compound?
Answer: 4%

Question: And the “Population Membrane Permeable-Phenotype (%)” value [7]?
Answer: 1%

Question: And the “Population Mitochondria Different-Phenotype (%)” value [7]?
Answer: 22%

Question: And the “Population Mitotic Cells (%)” value [7]?
Answer: 47%

Question: What about the “Population Normal (%)” value [7] of the same compound?
Answer: 95%

Question: What about the “Population Pyknosed Nuclei (%)” value [7] of the same compound?
Answer: 18%

Question: What about the “Population Tubulin-Different-Phenotype (%)” value [7] of the same compound?
Answer: 95%

Question: What about the “Total Cell Count” value [7] of the same compound?
Answer: 130

Question: And the “Population Apoptotic (%)” value [8]?
Answer: 25%

Question: And the “Population Fragmented Nuclei (%)” value [8]?
Answer: 28%

Question: And the “Population Healthy Nuclei (%)” value [8]?
Answer: 61%

Question: And the “Population Hoechst High Intensity Objects (%)” value [8]?
Answer: 8%

Question: What about the “Population Membrane Permeable-Phenotype (%)” value [8] of the same compound?
Answer: 0%

Question: What about the “Population Mitochondria Different-Phenotype (%)” value [8] of the same compound?
Answer: 6%

Question: And the “Population Mitotic Cells (%)” value [8]?
Answer: 75%

Question: What about the “Population Normal (%)” value [8] of the same compound?
Answer: 91%

Question: What about the “Population Pyknosed Nuclei (%)” value [8] of the same compound?
Answer: 9%

Question: And the “Population Tubulin-Different-Phenotype (%)” value [8]?
Answer: 89%

Question: What about the “Total Cell Count” value [8] of the same compound?
Answer: 132

Question: And the “Population Apoptotic (%)” value [9]?
Answer: 71%

Question: What about the “Population Fragmented Nuclei (%)” value [9] of the same compound?
Answer: 18%

Question: What about the “Population Healthy Nuclei (%)” value [9] of the same compound?
Answer: 73%

Question: What about the “Population Hoechst High Intensity Objects (%)” value [9] of the same compound?
Answer: 1%

Question: And the “Population Membrane Permeable-Phenotype (%)” value [9]?
Answer: 1%

Question: And the “Population Mitochondria Different-Phenotype (%)” value [9]?
Answer: 2%

Question: And the “Population Mitotic Cells (%)” value [9]?
Answer: 28%

Question: And the “Population Normal (%)” value [9]?
Answer: 98%

Question: And the “Population Pyknosed Nuclei (%)” value [9]?
Answer: 7%

Question: What about the “Population Tubulin-Different-Phenotype (%)” value [9] of the same compound?
Answer: 30%

Question: What about the “Total Cell Count” value [9] of the same compound?
Answer: 188

Question: What about the “Population Apoptotic (%)” value [10] of the same compound?
Answer: 57%

Question: And the “Population Fragmented Nuclei (%)” value [10]?
Answer: 34%

Question: And the “Population Healthy Nuclei (%)” value [10]?
Answer: 62%

Question: What about the “Population Hoechst High Intensity Objects (%)” value [10] of the same compound?
Answer: 2%

Question: And the “Population Membrane Permeable-Phenotype (%)” value [10]?
Answer: 2%

Question: And the “Population Mitotic Cells (%)” value [10]?
Answer: 42%

Question: What about the “Population Normal (%)” value [10] of the same compound?
Answer: 97%

Question: What about the “Population Pyknosed Nuclei (%)” value [10] of the same compound?
Answer: 3%

Question: And the “Population Tubulin-Different-Phenotype (%)” value [10]?
Answer: 36%

Question: And the “Total Cell Count” value [10]?
Answer: 184

Question: And the “Population Apoptotic (%)” value [11]?
Answer: 93%

Question: What about the “Population Fragmented Nuclei (%)” value [11] of the same compound?
Answer: 16%

Question: What about the “Population Healthy Nuclei (%)” value [11] of the same compound?
Answer: 70%

Question: And the “Population Hoechst High Intensity Objects (%)” value [11]?
Answer: 8%

Question: And the “Population Membrane Permeable-Phenotype (%)” value [11]?
Answer: 2%

Question: What about the “Population Mitochondria Different-Phenotype (%)” value [11] of the same compound?
Answer: 31%

Question: And the “Population Mitotic Cells (%)” value [11]?
Answer: 6%

Question: What about the “Population Normal (%)” value [11] of the same compound?
Answer: 91%

Question: And the “Population Pyknosed Nuclei (%)” value [11]?
Answer: 13%

Question: And the “Population Tubulin-Different-Phenotype (%)” value [11]?
Answer: 96%

Question: And the “Total Cell Count” value [11]?
Answer: 129

Question: What about the “Population Apoptotic (%)” value [12] of the same compound?
Answer: 62%

Question: And the “Population Fragmented Nuclei (%)” value [12]?
Answer: 38%

Question: And the “Population Healthy Nuclei (%)” value [12]?
Answer: 56%

Question: What about the “Population Hoechst High Intensity Objects (%)” value [12] of the same compound?
Answer: 3%

Question: And the “Population Mitochondria Different-Phenotype (%)” value [12]?
Answer: 5%

Question: And the “Population Mitotic Cells (%)” value [12]?
Answer: 37%

Question: And the “Population Normal (%)” value [12]?
Answer: 96%

Question: And the “Population Pyknosed Nuclei (%)” value [12]?
Answer: 5%

Question: What about the “Population Tubulin-Different-Phenotype (%)” value [12] of the same compound?
Answer: 85%

Question: What about the “Total Cell Count” value [12] of the same compound?
Answer: 155
